# In the library only some 2% were active in any assay of this set; here they are far more common.
# ASAP1 GAP inh: inhibitors of human ASAP1 ArfGAP activity, primary screen, biochemical, fluorescence polarization; Arf-GAP with SH3 domain, ANK repeat and PH domain-containing protein 1 (Homo sapiens), …; ASAP1-stimulated ARF1 GTP hydrolysis, GDP FP detection; inhibition, % at 16.5 µM; actives 0.19% (n = 360,000);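 further: 0% = vehicle with enzyme and substrate and 100% = no enzyme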
# LEDGF integ inh: blockers of LEDGF/p75-dependent integrase strand transfer – biochemical, TR-FRET, high throughput, primary screen; HIV-1 integrase (with human LEDGF/p75); TR-FRET IN-LEDGF/p75 DNA integration, Eu/Cy5; inhibition, % at 3.7 µM; actives 0.64% (n = 370,000); AID 743269, 2014;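 active means inhibition above the screen-wide mean plus 3 SD, cut at about 13% in these data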;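 further: signal is the Cy5 over europium emission ratio at 671 and 618 nm; 0% = plate median of compound wells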
# TDP2 absorb: human TDP2 enzyme inhibitors, primary screen, biochemical, epi absorbance, recombinant enzyme; actives 0.34% (n = 370,000); Tyrosyl-DNA phosphodiesterase 2 (Homo sapiens), O95551; inhibition, % at 12.8 µM; T5PNP hydrolysis, p-nitrophenol absorbance 415 nm;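 active means inhibition above the mean of all tested compounds plus 3 SD, set per campaign, cut at about 25% in these data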;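 further: 0% = DMSO with enzyme and 100% = buffer with substrate but no TDP2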
# Target sequence (O95551 whole entry, looked up): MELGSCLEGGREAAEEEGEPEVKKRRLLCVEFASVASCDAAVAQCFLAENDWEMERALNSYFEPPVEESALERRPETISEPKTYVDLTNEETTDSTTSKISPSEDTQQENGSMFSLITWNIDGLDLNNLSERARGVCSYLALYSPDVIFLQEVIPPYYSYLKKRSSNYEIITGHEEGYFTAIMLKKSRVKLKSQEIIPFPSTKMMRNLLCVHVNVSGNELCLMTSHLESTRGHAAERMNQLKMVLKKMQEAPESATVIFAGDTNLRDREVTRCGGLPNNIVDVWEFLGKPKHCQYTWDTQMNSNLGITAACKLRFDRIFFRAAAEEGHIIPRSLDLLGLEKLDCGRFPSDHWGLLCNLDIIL
#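 System – recombinant human TDP2 · Quantity – TDP2 enzyme at 120 nM final · Doses – single concentration, 12.8 µM nominal, with 1% DMSO · Incubation – 2 h at 37 °C · Measured by – epi absorbance of p-nitrophenol freed from T5PNP by hydrolysis · Read-out – % inhibition relative to enzyme-containing and enzyme-free wells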
# MBD2 DNA inh: inhibitors of MBD2 binding to methylated DNA, primary screen, biochemical, TR-FRET, DNA-binding domain, human. Methyl-CpG-binding domain protein 2 (Homo sapiens), Q9UBB5. MBD2 binding to methylated oligonucleotide. inhibition, % at 4.4 µM. actives 0.31% (n = 370,000); in the data active means inhibition above about 13%
# ARFGAP1 inhibitor: inhibitors of rat ARFGAP1 GAP activity, primary screen, biochemical, fluorescence polarization, GDP tracer; inhibition, % at 16.5 µM; actives 0.26% (n = 360,000); ADP-ribosylation factor GTPase-activating protein 1 (Rattus norvegicus), Q62848; AID 651572, 2012; Arfgap1-stimulated ARF1 GTP hydrolysis, GDP FP detection;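 active means inhibition above a per-plate limit, mean inhibition of low control wells plus 3 SD, cut at about 25% in these data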;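 further: 0% = DMSO wells with enzyme and 100% = wells lacking Arfgap1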
# Target sequence (Q62848 1-136 limits assumed): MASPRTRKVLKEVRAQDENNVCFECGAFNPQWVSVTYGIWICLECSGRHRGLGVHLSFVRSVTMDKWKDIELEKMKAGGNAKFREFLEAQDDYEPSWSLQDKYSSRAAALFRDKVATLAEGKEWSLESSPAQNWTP
#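 System: truncated rat Arfgap1 GAP domain / Benchmarks: high control wells lacking Arfgap1, low control full reaction with DMSO / Times: compound-enzyme preincubation 20 min, reaction 120 min, detection 60 min, 25 °C / Repeats: one replicate per compound / Also added: human ARF1(Δ1-17)-GTP substrate / Measured by: Tracer-displacement fluorescence polarization with EDTA stop, 620/688 nm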
# UHRF1 MBD2 ctr: UHRF1 methylated DNA binding inhibitors, primary screen, counter-screen for MBD2 inhibitor project, biochemical, TR-FRET, human UHRF1, single concentration; UHRF1 binding to methylated oligo; inhibition, % at 4.4 µM; actives 0.75% (n = 370,000); AID 687016, 2013; in the data active means inhibition above about 21%;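 further: UHRF1 SRA domain binding a hemimethylated CpG hairpin DNA probe; 0% = median of test compound wells and 100% = reference inhibitor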
# TDP2 inh conf: human TDP2 enzyme inhibitors, retest, confirmation, biochemical, epi absorbance, recombinant enzyme. inhibition, % at 12.8 µM. absorbance read-out. shares compounds with TDP2 absorb. AID 743263, 2014. actives 22% (n = 1,100);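 further: 0% = vehicle with enzyme and 100% = no enzyme buffer only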
# The depositor's hits bear a star; · = no result shown. Unless noted, no stated cut-off is given here; in the data, active means inhibition above about 25%; inactive means the rest.
SMILES,ASAP1 GAP inh,LEDGF integ inh,TDP2 absorb,MBD2 DNA inh,ARFGAP1 inhibitor,UHRF1 MBD2 ctr,TDP2 inh conf
O=C1Nc2c(Cl)cc(Cl)cc2C1=O,12,-5,49*,-1,20,-4,54*
CCOC(=O)[C@]12CCCCC/C=C\1N(CCc1ccc(Cl)cc1)C(=O)[C@H]2CC(=O)N1CCSCC1,·,-1,3,2,·,1,·
COc1cc(/C=C2\C(=O)N(c3ccccc3)N=C2C)ccc1Oc1ccc([N+](=O)[O-])cc1[N+](=O)[O-],-7,6,65*,0,14,18,16
S=c1[nH]nc(-c2cc(-c3ccccc3)n[nH]2)n1N=Cc1cccc(OCc2ccccc2)c1,·,-2,-3,-2,·,0,·
COc1ccc(-c2c(C(=O)c3ccccc3)[nH]c(N)c2C(=O)c2ccccc2)cc1OC,3,-2,-11,1,2,1,·
CSc1ccc(C2C(C#N)=C(N)Oc3c2ccc(=O)c2c(C)oc(C)c32)cc1 (centres undefined),2,-2,-3,-2,-3,-4,·
Cc1onc(-c2ccc3c(c2)OCO3)c1-c1ccc2[nH]ccc2c1,11,0,-10,0,0,2,·
Nc1cc(S(=O)(=O)O)cc([N+](=O)[O-])c1O,-7,44*,50*,10,7,81*,3
Cc1ccc([N+](=O)[O-])cc1S(=O)(=O)NCC1COc2ccccc2O1 (centres undefined),4,-2,45*,-1,-1,1,-3
COc1cc(/C=N/NC(=O)c2cc(C3CC3)[nH]n2)ccc1O,-18,-2,-10,-2,0,3,·
CCOC1=C2CN(S(=O)(=O)c3ccc(C)cc3)[C@H](c3ccccc3)C[C@@H]2N(S(=O)(=O)c2ccccc2)[C@H](c2ccccc2)C1,20,-3,0,0,-1,0,·
CCn1cc(S(=O)(=O)Nc2ncccn2)cn1,0,1,25*,-6,-3,-2,1
Nn1c(SCc2cccc3ccccc23)nnc1-c1cc(-c2ccc(Cl)cc2)n[nH]1,·,-2,2,3,·,1,·
COC(=O)CCC(=O)OC1(C)C(=O)C=C2C=C(C3CC3)N(C3CCCCC3)C=C2C1=O (centres undefined),11,4,29*,-2,10,4,3
CCc1c2c3n4c1CCC[C@@H]4C[C@@H]3O[Si](C(C)C)(C(C)C)OC(C)C2=O (some centres undefined),·,-1,6,5,·,3,·
Nc1nc2c(s1)CCc1ccccc1-2,-5,-3,30*,-1,-18,0,-2
COc1ccc(-n2c(Cc3cccs3)nnc2SCC(=O)Nc2ccc(OCc3ccccc3)cc2)cc1,·,2,4,1,·,2,·
Cc1ccc(O)c(NC(=S)NC(=O)/C=C/c2ccco2)c1,-5,4,9,2,-7,-4,·
Clc1ccc2c(N/N=C/c3cccnc3)ccnc2c1,-5,-2,-11,2,8,-11,·
O=C1C[C@@H](c2ccccc2)N=C2N(Cc3ccc4c(c3)OCO4)C/C(=C/c3ccccc3)N12,·,2,2,4,·,-1,·
COc1cccc(N2CC(C(=O)Nc3nnc(SCCC4OCCO4)s3)CC2=O)c1 (centres undefined),0,-3,29*,-8,-8,-5,2
Fc1ccc(NC(=S)Nc2cccc3cnccc23)cc1,2,0,30*,0,0,0,-1
COc1cccc(C(C(=O)NC(C)(C)C)N(Cc2ccc(C)cc2)C(=O)CCC(=O)Nc2cc(C)on2)c1OC (centres undefined),8,0,31*,1,-3,-1,-8
O=C(NC1C(=O)NNC1c1ccccc1)c1ccc(F)cc1 (centres undefined),10,5,26*,-7,0,-3,6
Cc1ccc(NC(=O)CN2C(=O)NC3(CCc4ccccc43)C2=O)cc1S(=O)(=O)N1CCCCC1 (centres undefined),9,3,90*,2,17,-2,-13
SMILES,ASAP1 GAP inh,LEDGF integ inh,TDP2 absorb,MBD2 DNA inh,ARFGAP1 inhibitor,UHRF1 MBD2 ctr,TDP2 inh conf
CCOc1cccc(OCCCCn2cnc3ccccc3c2=O)c1,9,-5,25*,1,-10,0,0
CC1CCN(CCOc2cc(Cl)ccc2Cl)CC1,-4,0,25*,2,-4,-3,1
COc1ccc(/C=N/NC(=O)c2cccc([N+](=O)[O-])c2)cc1OC,-6,1,2,3,4,-3,·
CN(C)C(CNC(=O)c1ccc(NS(=O)(=O)c2ccc(F)cc2)cc1)c1ccco1 (centres undefined),-9,2,27*,-6,12,-1,5
C#CCOc1ccc(/C=C2/C(=O)N(c3cccc(C(=O)O)c3)N=C2C)cc1OC,3,-1,71*,-3,14,7,18
c1ccc(OCCN2CCOCC2)cc1,1,-2,31*,0,-2,4,7
CCCCN(C)c1nc(C)nc2c1nnn2Cc1ccccc1,·,5,1,-6,·,-4,·
COc1nc(OC)nc(N2CCC(C(=O)N(C)Cc3ccccc3F)CC2)n1,·,6,-6,-2,·,0,·
Cc1ccc(N2C(=O)c3ccccc3C2Nc2ccc(S(=O)(=O)N3CCOCC3)cc2)nc1 (centres undefined),3,-1,-6,4,8,2,·
CC1=NN(c2ccccc2)C(=O)/C1=C\c1cn(-c2ccccc2)nc1C,12,-3,-4,-2,-7,6,·
Cc1nn(-c2ccccc2)c2c1C(c1ccc([N+](=O)[O-])cc1)C(C#N)=C(N)O2 (centres undefined),-7,4,62*,-3,-8,2,0
COc1ccc(N(C(=O)Cn2nnc(-c3ccccc3F)n2)C(C(=O)NCC2CCCO2)c2ccc(Cl)cc2)cc1 (centres undefined),-4,1,26*,-2,3,-2,2
CC(=O)Nc1ccc(S(=O)(=O)N2CCC(NC(=O)C(Cc3cccc(F)c3)NC(C)=O)CC2)cc1 (centres undefined),-1,3,28*,-1,4,-3,3
COc1cc(C(=O)N/N=C/c2ccc(OC(=O)c3ccccc3)c(OC)c2)ccc1O,8,2,-8,-4,11,0,·

# High-throughput results as filed in PubChem.
